ChEMBL document CHEMBL4339200, “Structure-based Discovery of Phenyl (3-Phenylpyrrolidin-3-yl)sulfones as Selective, Orally Active RORγt Inverse Agonists” (ACS Med Chem Lett, 2019)
The source made the active and inactive calls. The calls are words filed in the database; no cut-off is given here.

Key:
Mus musculus [1] = assay: Inhibition of IL2/IL23-induced IL17A production in po bid dosed C57BL/6 mouse treated 30 mins prior to 24 hrs IL2 challenge followed by IL2/IL23 addition at 0,7 and 23 hrs measured after 7 hrs post last IL2/IL23 challenge; assay type: functional, organism-based
Summary of the method: (§1)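 Naive mice were challenged three times with IL-2 plus IL-23 (first at 0 and 7 h) and dosed orally bid at 5, 15 or 50 mg/kg. Serum cytokines were measured 7 h after the final IL-2/IL-23 administration. An anti-IL-23 antibody served as positive control.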

[2] = Half life in mouse liver microsomes; assay type: ADME, Microsome
[3] = Oral bioavailability in Balb/c mouse at 10 mg/kg; assay type: ADME, organism-based; settings: in vivo
Summary of the method: (§2)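 Balb/c mice given a single intravenous dose of 2 mg/kg or an oral dose of 10 mg/kg. Plasma exposure was followed to derive Cmax, Tmax, AUC, t1/2, clearance, Vss and oral bioavailability (F).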

[4] = Inhibition of CYP1B2 (unknown origin); assay type: ADME, Homo sapiens
[5] = Protein binding in mouse plasma assessed as unbound fraction; assay type: ADME, cell-free
Mus musculus [6] = assay: Inhibition of IL2/IL23-induced IL17F production in C57BL/6 mouse at 50 mg/kg, po bid treated 30 mins prior to 24 hrs IL2 challenge followed by IL2/IL23 addition at 0,7 and 23 hrs measured after 7 hrs post last IL2/IL23 challenge relative to control; assay type: functional; settings: C57BL/6, po; summary of the method: as §1
[7] = target: T1, Nuclear receptor ROR-alpha (Homo sapiens) (UniProt P35398); assay: Agonist activity at GAL4-fused RORalpha LBD (272 to 556 residues) (unknown origin) expressed in human Jurkat cells measured after 18 hrs by native IL17 promoter driven steady-glo luciferase assay; assay type: cell-based
T1 sequence (whole entry): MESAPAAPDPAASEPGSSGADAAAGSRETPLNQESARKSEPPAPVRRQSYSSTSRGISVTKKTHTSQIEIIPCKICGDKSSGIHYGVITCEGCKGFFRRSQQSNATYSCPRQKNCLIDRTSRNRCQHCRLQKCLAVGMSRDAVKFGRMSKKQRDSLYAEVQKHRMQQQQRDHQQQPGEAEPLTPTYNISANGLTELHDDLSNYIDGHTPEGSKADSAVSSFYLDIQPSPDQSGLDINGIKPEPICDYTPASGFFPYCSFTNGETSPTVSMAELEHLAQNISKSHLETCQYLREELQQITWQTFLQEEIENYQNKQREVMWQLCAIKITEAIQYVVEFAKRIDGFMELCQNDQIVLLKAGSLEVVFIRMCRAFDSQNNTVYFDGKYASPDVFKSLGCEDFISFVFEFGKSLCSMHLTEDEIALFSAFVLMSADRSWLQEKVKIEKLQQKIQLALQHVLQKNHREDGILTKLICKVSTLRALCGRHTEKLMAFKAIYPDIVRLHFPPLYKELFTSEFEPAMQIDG

[8] = Clearance in Balb/c mouse at 2 mg/kg, iv; assay type: ADME, organism-based; settings: in vivo; summary of the method: as §2
[9] = target: T1, Nuclear receptor ROR-alpha (Homo sapiens); assay: Inverse agonist activity at GAL4-fused RORalpha LBD (272 to 556 residues) (unknown origin) expressed in human Jurkat cells measured after 18 hrs by native IL17 promoter driven steady-glo luciferase assay; assay type: cell-based

In the case of `O=C(O)[C@H]1CC[C@H](C(=O)N2CC[C@](c3ccc(C(F)(C(F)(F)F)C(F)(F)F)cc3)(S(=O)(=O)c3ccc(F)cc3)C2)CC1`, the inhibition (Mus musculus [1]) is reported as “Dose-dependent effect”, the half-life [2] is reported as > 2 h and the bioavailability [3] is reported as 99%. The IC50 [4] was > 20 µM, the fraction unbound [5] was 0.105 and the inhibition in vivo at 50 mg/kg (Mus musculus [6]) was 98%. For the same compound, the Activity [7] was “inactive”, the clearance [8] was 0.432 L/h/kg and the Activity [9] was “inactive”.
